Active and inactive are the calls of the source. The calls are words filed in the database; no cut-off is given here.
How the values were obtained:
Aspergillus niger [1] = assay: Antifungal activity against Aspergillus niger NCIM 813 at 100 ug/ml by agar cup plate method; format: functional; conditions: for zone of inhibition at 100 µg/mL: read-out: IZ
In short: (§1)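 Agar cup plate assay. Strains were obtained from NCL Pune, India, and test compounds were dissolved in DMF. Values are reported as mean (SEM).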

Bacillus subtilis [2] = assay: Antibacterial activity against Bacillus subtilis NCIM 2613 at 100 ug/ml by agar cup plate method; conditions: read-out: IZ
Staphylococcus aureus [3] = assay: Antibacterial activity against Staphylococcus aureus NCIM 2602 at 100 ug/ml by agar cup plate method; conditions: read-out: IZ
Escherichia coli [4] = assay: Antibacterial activity against Escherichia coli NCIM 2666 at 100 ug/ml by agar cup plate method; format: functional; conditions: for zone of inhibition at 100 µg/mL: read-out: IZ; in short: as §1
Penicillium roqueforti [5] = assay: Antifungal activity against Penicillium roqueforti NCIM 712 at 100 ug/ml by agar cup plate method; format: functional; conditions: for zone of inhibition at 100 µg/mL: read-out: IZ; in short: as §1
Delftia acidovorans [6] = assay: Antibacterial activity against Pseudomonas desmolytica NCIM 2028 at 100 ug/ml by agar cup plate method; format: functional; conditions: for zone of inhibition at 100 µg/mL: read-out: IZ; in short: as §1
Penicillium roqueforti [7] = assay: Antifungal activity against Penicillium roqueforti NCIM 712 at 50 ug/ml by agar cup plate method; format: functional; conditions: read-out: IZ; in short: as §1
Aspergillus niger [8] = assay: Antifungal activity against Aspergillus niger NCIM 813 at 50 ug/ml by agar cup plate method; format: functional; conditions: read-out: IZ; in short: as §1
Staphylococcus aureus [9] = assay: microbe, parasite or virus in culture; conditions: Bacillus subtilis, NCIM 2613, read-out: IZ
Escherichia coli [10] = assay: microbe, parasite or virus in culture; conditions: NCIM 2666, read-out: IZ
Delftia acidovorans [11] = assay: Antibacterial activity against Pseudomonas desmolytica NCIM 2028 at 50 ug/ml by agar cup plate method; format: functional; conditions: read-out: IZ; in short: as §1
Bacillus subtilis [12] = assay: microbe, parasite or virus in culture; conditions: Staphylococcus aureus, NCIM 2602, read-out: IZ

Row | SMILES | zone of inhibition at 100 µg/mL (Aspergillus niger [1]) [mm] | zone of inhibition at 100 µg/mL (Bacillus subtilis [2]) [mm] | zone of inhibition at 100 µg/mL (Staphylococcus aureus [3]) [mm] | zone of inhibition at 100 µg/mL (Escherichia coli [4]) [mm] | zone of inhibition at 100 µg/mL (Penicillium roqueforti [5]) [mm] | zone of inhibition at 100 µg/mL (Delftia acidovorans [6]) [mm] | further results
1 | COc1ccc(C2SCC(=O)N2c2ccc3c(C)cc(=O)oc3c2)cc1 (centres undefined) | 11 | 21 | 16 | 8 | 17 |  | inhibition zone (IZ) (Delftia acidovorans [6]): inactive
2 | Cc1cc(=O)oc2cc(/N=C/c3ccccc3O)ccc12 | 6 | 7 | 3 |  | 10 |  | inhibition zone (IZ) (Escherichia coli [4]): inactive; inhibition zone (IZ) (Delftia acidovorans [6]): inactive
3 | Cc1cc(=O)oc2cc(N3C(=O)CSC3c3ccc(F)cc3)ccc12 (centres undefined) | 13 | 28 | 20 | 18 | 19 | 13 | 
4 | COc1cccc(/C=N/c2ccc3c(C)cc(=O)oc3c2)c1 | 11 | 13 | 9 | 11 | 13 | 8 | 
5 | Cc1cc(=O)oc2cc(N3C(=O)CSC3c3ccc(Cl)cc3Cl)ccc12 (centres undefined) | 6 | 10 | 7 | 15 | 8 | 11 | 
6 | Cc1cc(=O)oc2cc(/N=C/c3ccc(O)cc3)ccc12 | 6 | 10 | 4 |  | 8 |  | inhibition zone (IZ) (Escherichia coli [4]): inactive; inhibition zone (IZ) (Delftia acidovorans [6]): inactive
7 | Cc1cc(=O)oc2cc(/N=C/c3ccccc3)ccc12 | 9 | 10 | 11 | 13 | 11 | 10 | 
8 | Cc1cc(=O)oc2cc(N3C(=O)CSC3c3ccccc3)ccc12 (centres undefined) | 8 | 19 | 12 | 2 | 13 | 14 | 
9 | Cc1cc(=O)oc2cc(N3C(=O)CSC3c3ccccc3O)ccc12 (centres undefined) | 7 | 8 | 4 |  | 11 |  | inhibition zone (IZ) (Escherichia coli [4]): inactive; inhibition zone (IZ) (Delftia acidovorans [6]): inactive
10 | Cc1ccc(/C=N/c2ccc3c(C)cc(=O)oc3c2)cc1 | 3 | 9 | 7 | 10 | 7 | 11 | 
11 | Cc1ccc(C2SCC(=O)N2c2ccc3c(C)cc(=O)oc3c2)cc1 (centres undefined) | 3 | 8 | 6 | 20 | 6 | 15 | 
12 | Cc1cc(=O)oc2cc(/N=C/c3ccc(N(C)C)cc3)ccc12 |  | 14 | 6 | 8 |  | 8 | inhibition zone (IZ) (Aspergillus niger [1]): inactive; inhibition zone (IZ) (Penicillium roqueforti [5]): inactive
13 | COC1=CC(=O)C[C@@H](C)[C@]12Oc1c(Cl)c(OC)cc(OC)c1C2=O [GRISEOFULVIN] |  |  |  |  |  |  | zone of inhibition at 50 µg/mL (Penicillium roqueforti [7]): 2 mm; zone of inhibition at 50 µg/mL (Aspergillus niger [8]): 17 mm
14 | O=C(O)c1cn(C2CC2)c2cc(N3CCNCC3)c(F)cc2c1=O [CIPROFLOXACIN] |  |  |  |  |  |  | zone of inhibition at 50 µg/mL (Staphylococcus aureus [9]): 18 mm; zone of inhibition at 50 µg/mL (Escherichia coli [10]): 30 mm; zone of inhibition at 50 µg/mL (Delftia acidovorans [11]): 18 mm; zone of inhibition at 50 µg/mL (Bacillus subtilis [12]): 25 mm
15 | Cc1cc(=O)oc2cc(/N=C/c3ccc(Cl)cc3Cl)ccc12 | 7 | 12 | 5 | 14 | 9 | 13 | 
16 | Cc1cc(=O)oc2cc(N3C(=O)CSC3c3ccco3)ccc12 (centres undefined) |  |  |  | 13 | 5 | 6 | inhibition zone (IZ) (Aspergillus niger [1]): inactive
17 | Cc1cc(=O)oc2cc(/N=C/c3ccc(F)cc3)ccc12 |  | 17 | 16 | 14 | 5 | 12 | inhibition zone (IZ) (Aspergillus niger [1]): inactive
18 | Cc1cc(=O)oc2cc(/N=C/c3cccc([N+](=O)[O-])c3)ccc12 |  | 20 | 15 | 9 | 4 | 10 | inhibition zone (IZ) (Aspergillus niger [1]): inactive
19 | Cc1cc(=O)oc2cc(N3C(=O)CSC3c3ccc(N(C)C)cc3)ccc12 (centres undefined) |  | 13 | 5 | 10 |  | 7 | inhibition zone (IZ) (Aspergillus niger [1]): inactive; inhibition zone (IZ) (Penicillium roqueforti [5]): inactive
20 | Cc1cc(=O)oc2cc(N3C(=O)CSC3c3ccc(O)cc3)ccc12 (centres undefined) | 5 | 9 | 4 |  | 9 |  | inhibition zone (IZ) (Escherichia coli [4]): inactive; inhibition zone (IZ) (Delftia acidovorans [6]): inactive
21 | COc1cccc(C2SCC(=O)N2c2ccc3c(C)cc(=O)oc3c2)c1 (centres undefined) | 13 | 17 | 10 | 12 | 20 | 9 | 
22 | Cc1cc(=O)oc2cc(N3C(=O)CSC3c3cccc([N+](=O)[O-])c3)ccc12 (centres undefined) |  | 27 | 19 | 10 | 3 | 9 | inhibition zone (IZ) (Aspergillus niger [1]): inactive
23 | COc1ccc(/C=N/c2ccc3c(C)cc(=O)oc3c2)cc1 | 9 | 21 | 13 | 7 | 14 |  | inhibition zone (IZ) (Delftia acidovorans [6]): inactive
24 | Cc1cc(=O)oc2cc(/N=C/c3ccco3)ccc12 |  |  |  | 12 | 6 | 7 | inhibition zone (IZ) (Aspergillus niger [1]): inactive

— ChEMBL document CHEMBL1154632, “Synthesis and antimicrobial activity of 7-(2-substituted phenylthiazolidinyl)-benzopyran-2-one derivatives” (2010)
